Source: ChEMBL document CHEMBL3352171, “Synthesis and biological evaluation of andrographolide analogues as anti-cancer agents” (Eur J Med Chem, 2014)
The source made the active and inactive calls. No cut-off for these calls is given here.

What was measured:
[1] = system: HEK293; test: Induction of cell cycle arrest in HEK293 cells assessed as accumulation at S phase at 10 uM after 48 hrs by propidium iodide staining based flow cytometry (reference value: 19.9 +/- 0.5%); type: functional, Homo sapiens
[2] = system: HEK293; test: Reduction in NFkappaB expression in HEK293 cells at LC50 level after 48 hrs by Western blot method; type: functional, cell-based; settings: Homo sapiens
[3] = system: HEK293; test: Induction of apoptosis in HEK293 cells at 20 uM after 48 hrs by propidium iodide staining based flow cytometry (reference value: 24.26 +/- 0.8%); type: functional, Homo sapiens
[4] = Cytotoxicity against human MCF10A cells after 48 hrs by MTT assay; type: cell-based; settings: mcf-10a
Procedure, shortened: (§1)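 Cells seeded at 10,000 per well and exposed to increasing compound concentrations for 48 h. After a PBS wash, MTT (2.5 mg/mL) was added for 6 h at 37 °C, then detergent (10% NP-40, 4 mM HCl), and absorbance was read at 570 nm. LC50 is the concentration causing 50% cell death. Values are means of three independent experiments.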

[5] = system: HEK293; test: Reduction in Bcl-xL expression in HEK293 cells at LC50 level after 48 hrs by Western blot method; type: functional, cell-based; settings: Homo sapiens
[6] = molecular target: T1, Nuclear factor NF-kappa-B complex (Homo sapiens) (UniProt Q00653+P19838+Q04206); test: Inhibition of NFkappaB (unknown origin) expressed in HEK293 cells assessed as reduction in transcriptional activity after 48 hrs by luciferase reporter gene assay; type: cell-based
T1 sequence (P19838 whole entry, looked up): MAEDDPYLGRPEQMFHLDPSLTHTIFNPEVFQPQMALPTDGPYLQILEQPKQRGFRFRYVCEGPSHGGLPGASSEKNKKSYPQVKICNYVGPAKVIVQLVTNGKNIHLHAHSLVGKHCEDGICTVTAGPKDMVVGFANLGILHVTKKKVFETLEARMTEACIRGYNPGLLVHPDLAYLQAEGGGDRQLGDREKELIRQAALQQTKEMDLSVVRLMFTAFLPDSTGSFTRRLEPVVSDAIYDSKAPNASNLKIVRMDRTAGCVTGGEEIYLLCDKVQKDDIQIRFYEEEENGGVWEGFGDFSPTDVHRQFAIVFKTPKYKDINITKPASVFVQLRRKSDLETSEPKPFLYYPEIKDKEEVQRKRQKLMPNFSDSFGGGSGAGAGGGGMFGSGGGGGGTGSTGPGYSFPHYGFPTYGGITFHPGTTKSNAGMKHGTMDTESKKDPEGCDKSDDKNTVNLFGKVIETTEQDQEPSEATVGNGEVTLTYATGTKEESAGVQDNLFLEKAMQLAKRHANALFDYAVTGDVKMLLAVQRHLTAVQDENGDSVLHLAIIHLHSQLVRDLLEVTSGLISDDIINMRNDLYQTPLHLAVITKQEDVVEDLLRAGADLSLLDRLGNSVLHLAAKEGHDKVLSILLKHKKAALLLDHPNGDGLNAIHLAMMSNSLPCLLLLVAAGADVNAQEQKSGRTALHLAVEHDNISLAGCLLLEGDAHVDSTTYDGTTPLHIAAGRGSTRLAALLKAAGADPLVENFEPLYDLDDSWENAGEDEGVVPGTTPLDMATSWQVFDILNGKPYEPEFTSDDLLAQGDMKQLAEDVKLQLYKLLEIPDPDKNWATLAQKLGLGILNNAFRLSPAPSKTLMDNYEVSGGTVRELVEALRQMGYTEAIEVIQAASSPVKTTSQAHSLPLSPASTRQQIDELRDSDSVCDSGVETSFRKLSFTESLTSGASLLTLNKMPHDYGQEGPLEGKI
T1 sequence (Q00653 whole entry, looked up): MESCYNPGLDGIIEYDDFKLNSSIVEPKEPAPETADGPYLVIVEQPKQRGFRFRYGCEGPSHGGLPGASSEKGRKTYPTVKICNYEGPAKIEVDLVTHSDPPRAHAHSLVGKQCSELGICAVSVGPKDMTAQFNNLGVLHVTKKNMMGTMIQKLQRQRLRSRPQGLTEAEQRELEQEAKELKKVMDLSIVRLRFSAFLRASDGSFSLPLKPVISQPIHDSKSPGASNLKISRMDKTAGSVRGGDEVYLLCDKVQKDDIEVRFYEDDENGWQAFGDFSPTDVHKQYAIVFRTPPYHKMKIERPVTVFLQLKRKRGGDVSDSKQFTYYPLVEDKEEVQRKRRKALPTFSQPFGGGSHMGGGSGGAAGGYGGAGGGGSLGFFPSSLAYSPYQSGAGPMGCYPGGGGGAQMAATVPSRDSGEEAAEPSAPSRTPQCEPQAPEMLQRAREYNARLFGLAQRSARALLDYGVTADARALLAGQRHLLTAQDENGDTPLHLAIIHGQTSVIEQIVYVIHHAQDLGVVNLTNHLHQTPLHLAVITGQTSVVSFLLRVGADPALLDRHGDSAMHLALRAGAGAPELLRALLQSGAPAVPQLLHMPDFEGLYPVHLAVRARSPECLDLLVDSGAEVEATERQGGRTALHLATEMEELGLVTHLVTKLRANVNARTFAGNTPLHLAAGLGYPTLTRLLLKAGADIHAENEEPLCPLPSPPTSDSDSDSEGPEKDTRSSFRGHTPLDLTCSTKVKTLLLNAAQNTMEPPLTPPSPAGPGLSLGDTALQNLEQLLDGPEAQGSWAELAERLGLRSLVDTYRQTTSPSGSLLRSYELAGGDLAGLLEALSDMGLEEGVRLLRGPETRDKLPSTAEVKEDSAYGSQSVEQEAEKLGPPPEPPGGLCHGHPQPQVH
T1 sequence (Q04206 whole entry, looked up): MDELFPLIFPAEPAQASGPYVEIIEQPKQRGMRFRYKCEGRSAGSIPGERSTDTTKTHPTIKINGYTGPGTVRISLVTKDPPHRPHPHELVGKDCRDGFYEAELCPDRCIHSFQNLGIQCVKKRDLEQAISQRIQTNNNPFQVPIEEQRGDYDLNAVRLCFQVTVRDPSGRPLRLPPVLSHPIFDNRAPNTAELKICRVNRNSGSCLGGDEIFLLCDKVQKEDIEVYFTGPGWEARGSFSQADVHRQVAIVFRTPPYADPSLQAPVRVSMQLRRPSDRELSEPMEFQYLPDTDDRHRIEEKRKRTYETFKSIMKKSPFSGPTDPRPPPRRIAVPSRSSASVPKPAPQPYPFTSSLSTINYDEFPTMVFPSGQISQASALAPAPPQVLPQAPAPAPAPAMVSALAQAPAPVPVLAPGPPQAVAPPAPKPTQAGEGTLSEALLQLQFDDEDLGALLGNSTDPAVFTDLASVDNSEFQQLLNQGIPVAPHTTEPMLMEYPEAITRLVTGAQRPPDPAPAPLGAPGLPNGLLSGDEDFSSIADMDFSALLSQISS
Procedure, shortened: (§2)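 HEK-293 at 70% confluence transfected by calcium phosphate with NF-kB luciferase ([…]) and b-Gal ([…]) plasmids, 6–8 h, then fresh serum medium 12 h; treated 48 h, lysed, luciferase read and normalized to b-galactosidase. Three independent experiments.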

[7] = system: HEK293; test: Reduction in Bcl-xL expression in p53 deficient HEK293 cells at LC50 level after 48 hrs by Western blot method; type: functional, cell-based; settings: Homo sapiens
[8] = system: MCF7; test: Cytotoxicity against human MCF7 cells after 48 hrs by MTT assay; type: functional; settings: MCF7, 48 h, read-out: LC50 (the source's name); procedure, shortened: as §1
[9] = system: HEK293; test: Induction of apoptosis in HEK293 cells assessed as apoptotic nuclei formation at 5 uM after 48 hrs by DAPI staining based fluorescence microscopy; type: functional, cell-based; settings: Homo sapiens
[10] = system: HEK293; test: Reduction in NFkappaB expression in p53 deficient HEK293 cells at LC50 level after 48 hrs by Western blot method; type: functional, cell-based; settings: Homo sapiens
[11] = system: HEK293; test: Induction of cell cycle arrest in HEK293 cells assessed as accumulation at G1 phase at 5 uM after 48 hrs by propidium iodide staining based flow cytometry (reference value: 53.21 +/- 0.8%); type: functional, Homo sapiens
[12] = system: HEK293; test: Induction of apoptosis in HEK293 cells at 20 uM after 48 hrs by propidium iodide staining based flow cytometry relative to untreated control; type: functional, Homo sapiens
[13] = system: Calf thymus DNA; test: Binding affinity to calf thymus DNA at 3.33 to 20 uM after 2 hrs by UV-visible absorption spectroscopy; type: nucleic-acid assay; settings: Bos taurus
Procedure, shortened: (§3)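 CT-DNA at fixed […] in 50 mM Tris-HCl/NaCl pH 7.5, incubated with compound for 2 h at 37 °C, scanned 200–400 nm after dilution. Spectra normalized at 230 nm. Fraction bound q from absorbance near 260 nm; Boltzmann fit, Kb as reciprocal of half-saturation concentration.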

[14] = system: HEK293; test: Induction of cell cycle arrest in HEK293 cells assessed as accumulation at S phase at 15 uM after 48 hrs by propidium iodide staining based flow cytometry (reference value: 19.9 +/- 0.5%); type: functional, Homo sapiens
[15] = system: HEK293; test: Induction of cell cycle arrest in HEK293 cells assessed as accumulation at G1 phase at 20 uM after 48 hrs by propidium iodide staining based flow cytometry (reference value: 53.21 +/- 0.8%); type: functional, Homo sapiens
[16] = system: Calf thymus DNA; test: Binding affinity to calf thymus DNA assessed as reduction of DNA absorption band at 260 nanometer at 3.33 to 20 uM after 2 hrs by UV-visible absorption spectroscopy; type: nucleic-acid assay; settings: Bos taurus; procedure, shortened: as §3
[17] = molecular target: T1, Nuclear factor NF-kappa-B complex (Homo sapiens); test: Inhibition of NFkappaB (unknown origin) expressed in HEK293 cells assessed as reduction in transcriptional activity at 5 uM after 48 hrs by luciferase reporter gene assay; type: cell-based; procedure, shortened: as §2
[18] = system: HEK293; test: Induction of cell death in HEK293 cells at 15 to 20 uM after 48 hrs by DAPI staining based fluorescence microscopy; type: functional; settings: Homo sapiens
[19] = system: HEK293; test: Induction of apoptosis in HEK293 cells at 5 to 20 uM after 48 hrs by DAPI staining based fluorescence microscopy; type: functional, cell-based; settings: Homo sapiens
[20] = Induction of DNA adduct formation (unknown origin) using guanosine in presence of glacial acetic acid at 75 degC incubated for 12 hrs by LC-MS method
Procedure, shortened: (§4)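 Model reaction of compound with guanosine in glacial acetic acid at 75 °C, heated up to 12 h; adduct sought by TLC and LCMS.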

[21] = system: HEK293; test: Increase in p53 expression in p53 deficient HEK293 cells at LC50 level after 48 hrs by Western blot method; type: functional, cell-based; settings: Homo sapiens
[22] = system: HEK293; test: Cytotoxicity against HEK293 cells after 48 hrs by MTT assay; type: functional; settings: Homo sapiens, HEK293, 48 h; read-out: LC50 (the source's name); procedure, shortened: as §1
[23] = system: HEK293; test: Induction of cell cycle arrest in HEK293 cells assessed as accumulation at G2/M phase at 10 uM after 48 hrs by propidium iodide staining based flow cytometry (reference value: 2.63 +/- 0.7%); type: functional, Homo sapiens
[24] = Hydrolysis half life in pH 7.4 PBS buffer assessed as andrographolide formation by HPLC method; type: physicochemical
[25] = system: HEK293; test: Induction of cell cycle arrest in HEK293 cells assessed as accumulation at G1 phase at 15 uM after 48 hrs by propidium iodide staining based flow cytometry (reference value: 53.21 +/- 0.8%); type: functional, Homo sapiens
[26] = Retention time of the compound by HPLC method; type: physicochemical
[27] = system: HEK293; test: Induction of cell cycle arrest in HEK293 cells assessed as accumulation at G2/M phase at 5 uM after 48 hrs by propidium iodide staining based flow cytometry (reference value: 2.63 +/- 0.7%); type: functional, Homo sapiens
[28] = system: HEK293; test: Increase in Bax expression in HEK293 cells at LC50 level after 48 hrs by Western blot method; type: functional, cell-based; settings: Homo sapiens
[29] = system: HEK293; test: Induction of cell cycle arrest in HEK293 cells assessed as accumulation at G2/M phase at 20 uM after 48 hrs by propidium iodide staining based flow cytometry (reference value: 2.63 +/- 0.7%); type: functional, Homo sapiens
[30] = system: HEK293; test: Induction of apoptosis in HEK293 cells at 5 uM after 48 hrs by propidium iodide staining based flow cytometry (reference value: 24.26 +/- 0.8%); type: functional, Homo sapiens
[31] = species: Bos taurus; test: Induction of conformational changes in calf thymus DNA assessed as B-DNA conformation changes at 100 uM after 2 hrs by CD spectroscopy
[32] = Induction of DNA adduct formation (unknown origin) using guanosine in presence of glacial acetic acid at 75 degC incubated for 12 hrs by TLC method; procedure, shortened: as §4
[33] = system: HEK293; test: Induction of apoptosis in HEK293 cells at 10 uM after 48 hrs by propidium iodide staining based flow cytometry (reference value: 24.26 +/- 0.8%); type: functional, Homo sapiens
[34] = system: HEK293; test: Increase in PARP cleavage in p53 deficient HEK293 cells at LC50 level after 48 hrs by Western blot method; type: functional, cell-based; settings: Homo sapiens

SMILES: C=C1CC[C@@H]2[C@](C)(CO)[C@H](O)CC[C@@]2(C)[C@@H]1C/C=C1/C(=O)OC[C@H]1OC(=O)CI
- Activity [1]: 7.57%
- Activity [2]: Active
- Activity [3]: 89.69%
- LC50 [4]: > 40 µM
- Activity [5]: Active
- inhibition [6]: Dose-dependent effect
- Activity [7]: inactive
- CC50 [8]: 6 µM
- Activity [9]: Active
- Activity [10]: inactive
- Activity [11]: 24.77%
- fold change (FC) [12]: >5
- Kb [13]: 2.5 ×10⁵ /M
- Activity [14]: 5.67%
- Activity [15]: 7.96%
- Activity [16]: Active
- fold change (FC) [17]: 5
- Activity [18]: Active
- Activity [19]: Dose-dependent effect
- Activity [20]: inactive
- Activity [21]: inactive
- CC50 [22]: 8 µM
- Activity [23]: 2.74%
- t1/2 [24]: 35 min
- Activity [25]: 14.8%
- Retention_time [26]: 26.9 min
- Activity [27]: 2.14%
- Activity [28]: Active
- Activity [29]: 0.69%
- Activity [30]: 43.09%
- Activity [31]: inactive
- Activity [32]: inactive
- Activity [33]: 74.03%
- Activity [34]: inactive
